In ChEMBL document CHEMBL1144909, “Design, synthesis, and biological evaluation of a series of fluoroquinoanthroxazines with contrasting dual mechanisms of action against topoisomerase II and G-quadruplexes” (J Med Chem, 2003):
Calls of active or inactive are those of the source. The calls are words filed in the database; no cut-off is given here.

Legend:
[1] = tested on: MCF7; assay: Cytotoxicity of compound was tested against MCF-7 breast cancer cells; type: functional, cell-based; settings: Homo sapiens
How it was run: (§1)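 MTT assay. Exponentially growing cells (1–2 × 10^3 per well) seeded day 0; graded compound concentrations added day 1; on day 4, MTT (1 mg/mL in DPBS) added for 4 h at 37 °C. 8226/S (RPMI 8226 myeloma) and doxorubicin-resistant, topoisomerase II-reduced 8226/DOX1V; MCF7 breast cells. Myeloma values are the mean ± SD of four experiments; IC50 in μM.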

[2] = target: T1, DNA topoisomerase II (Homo sapiens) (UniProt P11388+Q02880); assay: Inhibition against decatenation activity of DNA topoisomerase II at a concentration of 100 uM; type: protein assay
How it was run: (§2)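 Human topoisomerase II (2 units) was then added for 30 min at 37 °C. Sarkosyl stop; products resolved on 1% agarose with ethidium bromide; decatenated kDNA quantified by densitometry.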

[3] = tested on: RPMI-8226; assay: Cytotoxicity of compound against 8226/S cells; type: functional, Homo sapiens; how it was run: as §1
[4] = tested on: RPMI-8226; assay: Cytotoxicity of compound against 8226/DOX1V cells; type: functional, Homo sapiens; how it was run: as §1
[5] = Ratio of cytotoxicity of DOX1V/S cells; type: functional
How it was run: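 Ratio of IC50 in 8226/DOX1V (doxorubicin-resistant, reduced topoisomerase II) to IC50 in parental 8226/S. Both IC50s come from a 3-day MTT assay, each the mean of four experiments.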

[6] = target: T2, DNA polymerase I, thermostable (Thermus aquaticus, UniProt P19821); assay: Inhibition of Taq DNA polymerase
T2 sequence (P19821 whole entry): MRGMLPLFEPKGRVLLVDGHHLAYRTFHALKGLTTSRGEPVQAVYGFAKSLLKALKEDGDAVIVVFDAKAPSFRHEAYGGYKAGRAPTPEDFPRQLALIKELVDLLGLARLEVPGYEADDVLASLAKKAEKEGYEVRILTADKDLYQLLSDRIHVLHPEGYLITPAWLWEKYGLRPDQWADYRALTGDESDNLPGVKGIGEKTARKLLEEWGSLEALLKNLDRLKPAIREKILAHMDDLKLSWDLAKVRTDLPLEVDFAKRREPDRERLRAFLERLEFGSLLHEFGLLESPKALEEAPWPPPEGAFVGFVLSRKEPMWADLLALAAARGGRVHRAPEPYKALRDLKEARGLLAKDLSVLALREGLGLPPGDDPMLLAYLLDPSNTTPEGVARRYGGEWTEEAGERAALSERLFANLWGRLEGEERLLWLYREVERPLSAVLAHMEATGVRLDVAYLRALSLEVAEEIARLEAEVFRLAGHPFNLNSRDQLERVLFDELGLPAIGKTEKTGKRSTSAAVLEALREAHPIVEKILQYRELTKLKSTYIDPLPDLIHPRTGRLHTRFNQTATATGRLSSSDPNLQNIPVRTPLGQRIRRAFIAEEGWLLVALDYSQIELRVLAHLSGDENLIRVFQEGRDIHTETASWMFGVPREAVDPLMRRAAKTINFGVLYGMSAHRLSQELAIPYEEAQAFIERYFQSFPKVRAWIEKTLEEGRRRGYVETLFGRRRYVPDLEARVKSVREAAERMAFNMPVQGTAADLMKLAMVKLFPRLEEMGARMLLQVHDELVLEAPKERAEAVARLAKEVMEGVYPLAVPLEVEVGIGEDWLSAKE

[7] = target: T2, DNA polymerase I, thermostable; assay: Inhibition of Taq DNA polymerase by TRAP assay
[8] = target: T1, DNA topoisomerase II (Homo sapiens); assay: Inhibition against decatenation activity of DNA topoisomerase II at a concentration of 3.2 uM; type: protein assay; how it was run: as §2

Row | SMILES | IC50 [1] | inhibition [2] | Average [3] | Average [4] | Ratio [5] | IC50 [6] | IC50 [7] | inhibition [8]
1 | N[C@H]1CCN(c2c(F)cc3c(=O)c(C(=O)O)cn4c3c2Oc2c-4ccc3c2ccc2ccccc23)C1 | 1.1 µM | inactive | 0.69 µM | 2.775 µM | 4.02 | 0.67 µM | 21 µM | 
2 | N[C@H]1CCN(c2c(F)cc3c(=O)c(C(=O)O)cn4c3c2Oc2cc3c(ccc5ccccc53)cc2-4)C1 | 14.2 µM | inactive | >10 µM | >10 µM |  | 5.7 µM |  | 
3 | N[C@@H]1CCN(c2c(F)cc3c(=O)c(C(=O)O)cn4c3c2Oc2c-4ccc3c2ccc2ccccc23)C1 | 0.46 µM | inactive | 0.324 µM | 0.501 µM | 1.55 | 0.06 µM | 5.6 µM | 
4 | N[C@H]1CCN(c2c(F)cc3c(=O)c(C(=O)O)cn4c3c2Oc2ccccc2-4)C1 |  |  |  |  |  |  |  | 50%
5 | N[C@@H]1CCN(c2c(F)cc3c(=O)c(C(=O)O)cn4c3c2Oc2cc3c(ccc5ccccc53)cc2-4)C1 | 4.3 µM | inactive | 5.46 µM | >10 µM |  | 2.4 µM |  | 
6 | COc1cccc2c1C(=O)c1c(O)c3c(c(O)c1C2=O)C[C@@](O)(C(=O)CO)C[C@@H]3O[C@H]1C[C@H](N)[C@H](O)[C@H](C)O1 [DOXORUBICIN] |  |  | 0.037 µM | 0.32 µM | 8.65 |  |  | 
